The results in this text go back to ChEMBL document CHEMBL1134363 (J Med Chem, 2001).

Test [1] addresses T1, Adrenergic receptor alpha-1 (Rattus norvegicus, UniProt P15823+P23944+P43140).
T1 sequence (P15823 whole entry): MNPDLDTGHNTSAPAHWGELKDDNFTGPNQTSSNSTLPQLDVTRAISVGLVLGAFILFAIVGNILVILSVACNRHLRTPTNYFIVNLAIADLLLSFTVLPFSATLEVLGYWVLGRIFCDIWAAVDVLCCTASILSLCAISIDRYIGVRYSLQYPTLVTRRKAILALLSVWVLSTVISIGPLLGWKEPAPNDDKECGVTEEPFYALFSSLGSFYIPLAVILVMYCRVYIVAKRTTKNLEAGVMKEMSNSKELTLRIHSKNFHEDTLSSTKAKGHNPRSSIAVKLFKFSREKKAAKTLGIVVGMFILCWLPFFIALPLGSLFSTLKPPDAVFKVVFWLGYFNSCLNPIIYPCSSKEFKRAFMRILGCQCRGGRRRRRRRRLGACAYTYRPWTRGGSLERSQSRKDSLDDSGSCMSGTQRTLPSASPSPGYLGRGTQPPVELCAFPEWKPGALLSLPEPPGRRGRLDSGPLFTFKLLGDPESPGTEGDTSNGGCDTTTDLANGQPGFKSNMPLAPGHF
T1 sequence (P23944 whole entry): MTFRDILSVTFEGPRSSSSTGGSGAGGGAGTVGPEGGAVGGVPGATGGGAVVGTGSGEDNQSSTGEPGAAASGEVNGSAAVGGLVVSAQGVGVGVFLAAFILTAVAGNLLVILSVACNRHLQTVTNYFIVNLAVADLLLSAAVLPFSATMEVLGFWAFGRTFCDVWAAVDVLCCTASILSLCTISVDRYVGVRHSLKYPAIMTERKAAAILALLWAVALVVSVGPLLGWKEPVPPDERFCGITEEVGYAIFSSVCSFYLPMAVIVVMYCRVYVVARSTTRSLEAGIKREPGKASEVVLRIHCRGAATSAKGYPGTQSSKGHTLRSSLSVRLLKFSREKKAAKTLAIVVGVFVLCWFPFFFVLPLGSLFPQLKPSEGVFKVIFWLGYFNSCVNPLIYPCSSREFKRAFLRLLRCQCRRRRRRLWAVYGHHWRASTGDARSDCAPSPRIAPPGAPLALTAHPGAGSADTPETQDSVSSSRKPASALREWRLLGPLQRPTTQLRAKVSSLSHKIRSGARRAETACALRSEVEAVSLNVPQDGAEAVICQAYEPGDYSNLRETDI
T1 sequence (P43140 whole entry): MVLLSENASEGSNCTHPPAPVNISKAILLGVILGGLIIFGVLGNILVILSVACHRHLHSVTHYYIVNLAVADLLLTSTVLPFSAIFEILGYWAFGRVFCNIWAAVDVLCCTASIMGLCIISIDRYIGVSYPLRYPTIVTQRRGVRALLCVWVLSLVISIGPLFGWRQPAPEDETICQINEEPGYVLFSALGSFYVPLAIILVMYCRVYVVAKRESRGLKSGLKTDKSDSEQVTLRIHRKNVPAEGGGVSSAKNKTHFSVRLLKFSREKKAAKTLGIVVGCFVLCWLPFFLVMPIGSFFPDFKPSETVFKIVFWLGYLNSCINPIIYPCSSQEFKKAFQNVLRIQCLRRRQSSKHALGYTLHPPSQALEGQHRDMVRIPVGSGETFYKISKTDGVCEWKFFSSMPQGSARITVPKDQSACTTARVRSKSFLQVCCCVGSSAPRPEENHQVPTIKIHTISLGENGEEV
Briefly: In vitro binding affinity against alpha-1 adrenergic receptor of rat in presence of [3H]-prazosin radioligand. The test is classed as protein assay.

The target in test [2] is T2, Alpha-2A adrenergic receptor (Homo sapiens) (UniProt P08913).
T2 sequence (whole entry): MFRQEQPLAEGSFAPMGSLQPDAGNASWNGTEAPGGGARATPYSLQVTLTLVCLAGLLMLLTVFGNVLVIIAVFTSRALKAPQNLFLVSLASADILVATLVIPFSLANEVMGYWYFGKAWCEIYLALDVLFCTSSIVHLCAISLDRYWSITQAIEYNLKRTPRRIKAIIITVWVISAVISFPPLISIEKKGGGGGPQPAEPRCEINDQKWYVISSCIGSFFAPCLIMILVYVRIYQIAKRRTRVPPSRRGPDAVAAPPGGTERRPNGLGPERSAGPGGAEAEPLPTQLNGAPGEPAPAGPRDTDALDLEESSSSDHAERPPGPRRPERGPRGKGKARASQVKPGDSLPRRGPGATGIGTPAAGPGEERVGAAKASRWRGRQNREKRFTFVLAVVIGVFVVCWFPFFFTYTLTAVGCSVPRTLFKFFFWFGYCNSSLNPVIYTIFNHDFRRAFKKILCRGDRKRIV
Briefly: Antagonistic activity as [35S]GTP gamma-S binding at alpha-2a adrenergic receptor expressed in CHO cells. The test is classed as functional, cell-based. The procedure, abridged:
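Membranes (40 μg/mL) from CHO cells stably expressing human α2A receptor, preincubated 30 min at room temperature with drug in 20 mM HEPES pH 7.4, 100 mM NaCl, 3 μM GDP, 3 mM MgCl2; 0.2 nM [35S]GTPγS added, 60 min room temperature, NA 10 μM as agonist. Nonspecific: 10 μM GTPγS. Filtration, scintillation counting; pKB from IC50 corrected for agonist concentration/EC50.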
A general note: GTPγS is a poorly hydrolysed GTP analogue; its binding reports G protein activation.

The target of test [3] is T3, Adrenergic receptor alpha-2 (Rattus norvegicus, UniProt P22086+P19328+P22909).
T3 sequence (P22086 whole entry): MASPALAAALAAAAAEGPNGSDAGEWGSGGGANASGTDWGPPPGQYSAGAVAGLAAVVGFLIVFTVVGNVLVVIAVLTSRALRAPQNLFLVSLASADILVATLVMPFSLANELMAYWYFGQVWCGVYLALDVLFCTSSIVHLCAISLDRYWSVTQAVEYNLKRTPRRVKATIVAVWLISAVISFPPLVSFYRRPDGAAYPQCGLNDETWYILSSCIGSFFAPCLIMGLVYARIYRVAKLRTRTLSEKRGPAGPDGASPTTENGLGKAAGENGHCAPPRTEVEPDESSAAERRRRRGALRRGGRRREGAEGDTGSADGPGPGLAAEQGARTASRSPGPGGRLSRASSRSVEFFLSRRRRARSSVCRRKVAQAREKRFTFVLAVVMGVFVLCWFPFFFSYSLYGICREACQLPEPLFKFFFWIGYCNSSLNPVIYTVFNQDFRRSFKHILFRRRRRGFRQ
T3 sequence (P19328 whole entry): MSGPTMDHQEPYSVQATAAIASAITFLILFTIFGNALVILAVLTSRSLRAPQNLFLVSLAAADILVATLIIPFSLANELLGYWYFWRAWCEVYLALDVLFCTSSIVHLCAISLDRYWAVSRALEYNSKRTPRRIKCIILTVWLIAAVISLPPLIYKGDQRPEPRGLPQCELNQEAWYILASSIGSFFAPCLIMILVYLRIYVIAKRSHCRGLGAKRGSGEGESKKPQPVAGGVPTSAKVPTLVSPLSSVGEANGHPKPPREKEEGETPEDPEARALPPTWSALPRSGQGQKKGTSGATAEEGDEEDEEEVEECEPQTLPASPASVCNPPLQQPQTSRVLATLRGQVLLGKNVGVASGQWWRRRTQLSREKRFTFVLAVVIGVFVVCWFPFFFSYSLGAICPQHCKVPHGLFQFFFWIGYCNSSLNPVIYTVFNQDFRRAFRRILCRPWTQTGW
T3 sequence (P22909 whole entry): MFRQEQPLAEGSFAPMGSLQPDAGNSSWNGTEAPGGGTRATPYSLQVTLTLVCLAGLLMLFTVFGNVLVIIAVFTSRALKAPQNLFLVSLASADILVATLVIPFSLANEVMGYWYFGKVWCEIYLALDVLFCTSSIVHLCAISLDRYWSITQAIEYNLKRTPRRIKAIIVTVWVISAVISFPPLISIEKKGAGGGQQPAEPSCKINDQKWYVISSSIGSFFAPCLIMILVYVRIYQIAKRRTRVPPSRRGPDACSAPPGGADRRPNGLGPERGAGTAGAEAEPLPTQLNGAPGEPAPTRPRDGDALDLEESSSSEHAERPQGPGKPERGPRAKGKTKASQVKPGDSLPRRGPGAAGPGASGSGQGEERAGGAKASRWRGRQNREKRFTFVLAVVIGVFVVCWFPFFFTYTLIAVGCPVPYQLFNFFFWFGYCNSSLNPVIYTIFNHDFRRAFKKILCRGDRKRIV
The test is described as follows: In vitro binding affinity against alpha-2 adrenergic receptor of rat in presence of [3H]-RX 821002 radioligand. The test is classed as protein assay.

Test [4] addresses Sodium-dependent serotonin transporter (Rattus norvegicus, UniProt P31652). Briefly: In vitro binding affinity was determined against serotonin reuptake site of rat in presence of [3H]paroxetine radioligand.
Test [5] concerns the target T4, Alpha-2A adrenergic receptor (Homo sapiens, UniProt P08913).
T4 sequence (P08913 whole entry): T2 sequence (whole entry)
Briefly: Binding affinity for human alpha-2 adrenergic receptor expressed in CHO cell. The test is classed as cell-based.

For test [6], the target named is Norepinephrine transporter (Rattus norvegicus, UniProt Q9WTR4). Briefly: In vitro binding affinity was determined against NA (noradrenaline) reuptake site of rat in presence of [3H]nisoxetine radioligand.

The structures appear in SMILES notation.

Chain of Sodium-dependent serotonin transporter (P31652 whole entry): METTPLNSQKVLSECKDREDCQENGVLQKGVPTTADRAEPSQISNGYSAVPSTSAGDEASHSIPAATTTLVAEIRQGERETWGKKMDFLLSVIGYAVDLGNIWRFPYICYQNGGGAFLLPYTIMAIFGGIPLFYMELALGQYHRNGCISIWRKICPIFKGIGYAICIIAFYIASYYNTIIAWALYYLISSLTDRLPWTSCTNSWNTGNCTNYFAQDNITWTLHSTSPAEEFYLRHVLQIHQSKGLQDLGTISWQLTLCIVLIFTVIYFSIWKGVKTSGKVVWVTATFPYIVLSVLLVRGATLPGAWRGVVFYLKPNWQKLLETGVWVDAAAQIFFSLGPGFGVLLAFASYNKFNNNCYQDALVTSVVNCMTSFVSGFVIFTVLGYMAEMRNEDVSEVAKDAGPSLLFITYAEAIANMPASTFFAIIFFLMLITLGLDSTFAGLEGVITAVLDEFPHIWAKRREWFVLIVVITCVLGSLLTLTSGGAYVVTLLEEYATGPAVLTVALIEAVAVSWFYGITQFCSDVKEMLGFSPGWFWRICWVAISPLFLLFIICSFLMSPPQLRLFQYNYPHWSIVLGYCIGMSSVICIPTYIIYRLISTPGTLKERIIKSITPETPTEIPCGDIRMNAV
Chain of Norepinephrine transporter (Q9WTR4 whole entry): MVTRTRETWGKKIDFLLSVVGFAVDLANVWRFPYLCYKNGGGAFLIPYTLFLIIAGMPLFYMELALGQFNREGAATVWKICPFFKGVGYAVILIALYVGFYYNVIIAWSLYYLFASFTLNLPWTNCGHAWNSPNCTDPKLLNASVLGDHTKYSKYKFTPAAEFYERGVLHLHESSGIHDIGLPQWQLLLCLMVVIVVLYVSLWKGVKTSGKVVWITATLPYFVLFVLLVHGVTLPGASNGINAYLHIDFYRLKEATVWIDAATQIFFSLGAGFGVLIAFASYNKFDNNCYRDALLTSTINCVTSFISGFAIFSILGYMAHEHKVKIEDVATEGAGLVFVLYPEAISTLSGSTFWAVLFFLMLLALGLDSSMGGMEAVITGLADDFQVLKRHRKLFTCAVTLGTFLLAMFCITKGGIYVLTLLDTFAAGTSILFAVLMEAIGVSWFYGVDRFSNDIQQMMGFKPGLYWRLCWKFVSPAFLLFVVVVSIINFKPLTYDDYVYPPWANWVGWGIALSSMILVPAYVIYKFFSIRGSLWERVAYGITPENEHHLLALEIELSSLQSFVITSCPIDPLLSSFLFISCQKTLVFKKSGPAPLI

As to `C1=NCC(CC2Cc3ccccc3C2)N1` (configuration not stated), the “Log Ki” value in test [1] is -6.3; in test [3], -8.7. For the same compound, the pKB (in general, −log10 of the KB, conventionally taken in molar units) in test [2] is 8.1. The Ki (usually a dissociation constant, usually derived from enzyme kinetics or from competition with a known ligand) in test [4] was 63.1 nM; in test [5], 3.98 nM; in test [6] it was 39.8 nM.

Take `Fc1cccc2c1C=C(CC1CN=CN1)CC2` (configuration not stated): the “Log Ki” value in test [1] is listed as -6.3; in test [3], -7.4. For the same compound, in test [2], the pKB worked out at 6.8. Moreover, the Ki in test [4] was 79.4 nM; in test [5] it was 39.8 nM; in test [6], 126 nM.

As to `C1=NC[C@H](C[C@]23CCc4ccccc4C2C3)N1` (some centres not stated), the “Log Ki” value in test [1] is given as -5.9; in test [3], -7.3. Further, in test [2], the pKB is 6.8. Further, the Ki in test [4] is 50.1 nM; in test [5], 63.1 nM; in test [6], 794 nM.

On to `C1=NC[C@]2(CC[C@@H]3Cc4ccccc4C[C@H]3C2)N1` (relative stereo), for which the entries for the “Log Ki” value in test [1] and in test [3] were -6.1 and -8, respectively. The pKB in test [2] was 8.2. Further, the values for the Ki in test [4], in test [5] and in test [6] were 15.8 nM, 1.26 nM and 200 nM, respectively.

On to `C1=NCC(CC2=Cc3ccccc3CC2)N1` (configuration not stated), for which the “Log Ki” value in test [1] is listed as -6.4; in test [3] it was -7. Besides, in test [2], the pKB was determined as 6.6. In addition, the figures for the Ki in test [4], in test [5] and in test [6] were 39.8 nM, 100 nM and 50.1 nM, respectively.

For the compound `Fc1ccc2c(c1)C=C(CC1CN=CN1)CC2` (configuration not stated), the results for the “Log Ki” value in test [1] and in test [3] were -6.6 and -6.7, respectively. Also, the pKB in test [2] amounted to 6.7. In addition, the Ki is 1.58 nM in test [4], 158 nM in test [5] and 50.1 nM in test [6].

For the compound `Clc1cccc2ccc(CC3CN=CN3)cc12` (configuration not stated), the “Log Ki” value in test [1] is given as -6.4; in test [3], -7.5. This compound also displayed a pKB in test [2] of 7.5. Besides, the Ki in test [4] is 31.6 nM; in test [5], 25.1 nM; in test [6], 20 nM.
